# Results from ChEMBL document CHEMBL1123769, “Renin inhibitors. Design of angiotensinogen transition-state analogues containing novel. (2R,3R,4R,5S)-5-amino-3,4-dihydroxy-2-isopropyl-7-methyloctanoic acid” (J Med Chem, 1987).
# pIC50: −log10 of the molar value. Where a SMILES comes first, the peptide text is derived from it. [ ]: non-standard residue; d: D form. The star is where a group is joined. 1Nal = N[C@@H](Cc1cccc2ccccc12)C(=O)O; Leu(ol) = CC(C)C[C@H](N)CO; Cbz = O=C(OCc1ccccc1)*
# Target: T1, Renin (Homo sapiens, UniProt P00797)
# T1 sequence (P00797 whole entry): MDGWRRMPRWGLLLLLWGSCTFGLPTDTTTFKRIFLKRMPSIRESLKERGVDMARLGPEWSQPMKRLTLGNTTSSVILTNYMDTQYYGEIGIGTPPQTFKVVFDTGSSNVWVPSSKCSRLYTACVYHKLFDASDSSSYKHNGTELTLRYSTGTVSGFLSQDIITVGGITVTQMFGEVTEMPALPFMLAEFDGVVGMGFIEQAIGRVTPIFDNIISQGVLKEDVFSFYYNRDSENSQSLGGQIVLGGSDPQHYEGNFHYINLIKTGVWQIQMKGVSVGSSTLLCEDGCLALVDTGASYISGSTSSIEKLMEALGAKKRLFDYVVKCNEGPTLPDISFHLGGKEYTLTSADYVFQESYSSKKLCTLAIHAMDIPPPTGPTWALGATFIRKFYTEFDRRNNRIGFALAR
# Experiment: Tested for the inhibition of human plasma renin
# Procedure, shortened: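 Lyophilized human plasma with 0.1% EDTA, incubated with phenylmethanesulfonyl fluoride, maleate buffer (pH 6.0) and inhibitor in 1% Tween 80/water vehicle, 90 min at 37 °C. Angiotensin I generated was measured by radioimmunoassay kit. Percent inhibition came from inhibitor versus control plasma renin activity. IC50 was estimated graphically from 3–4 inhibitor concentrations plotted on a semilog scale.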
row,SMILES,pIC50
1,CC(C)C[C@@H](C=O)NC(=O)[C@H](Cc1c[nH]cn1)NC(=O)[C@H](Cc1ccccc1)NC(=O)OCc1ccccc1 (Cbz-Phe-His-Leu-aldehyde),6.12
2,CC[C@H](C)[C@H](NC(=O)[C@@H](C[C@H](O)[C@H](CC(C)C)NC(=O)[C@H](Cc1c[nH]cn1)NC(=O)[C@H](Cc1ccccc1)NC(=O)OC(C)(C)C)C(C)C)C(=O)NCc1ccccn1,6.66
3,O=C(N[C@@H](Cc1cccc2ccccc12)C(=O)N[C@@H](Cc1c[nH]cn1)C(=O)N[C@@H](Cc1ccccc1)[C@@H](O)CO)OCc1ccccc1,6.00
4,CC(C)C[C@@H](CO)NC(=O)[C@H](Cc1c[nH]cn1)NC(=O)[C@H](Cc1cccc2ccccc12)NC(=O)OCc1ccccc1 (Cbz-[1Nal]-His-[Leu(ol)]),5.44
5,CC(C)(C)OC(=O)N[C@@H](Cc1ccccc1)C(=O)N[C@@H](Cc1c[nH]cn1)C(=O)N[C@@H](Cc1ccccc1)[C@@H](O)CO,5.59
6,CC[C@H](C)[C@H](NC(=O)[C@@H](CC(=O)[C@H](CC(C)C)NC(=O)[C@H](Cc1c[nH]cn1)NC(=O)[C@H](Cc1ccccc1)NC(=O)OC(C)(C)C)C(C)C)C(=O)NCc1ccccn1,5.51
7,CC[C@H](C)CNC(=O)[C@H](C(C)C)[C@@H](O)[C@H](O)[C@H](CC(C)C)NC(=O)[C@H](Cc1c[nH]cn1)NC(=O)[C@H](Cc1ccccc1)NC(=O)OC(C)(C)C,5.47
8,CC[C@H](C)[C@H](NC(=O)[C@H](C(C)C)[C@@H](O)[C@H](O)[C@H](CC(C)C)NC(=O)[C@H](Cc1c[nH]cn1)NC(=O)[C@H](Cc1ccccc1)NC(=O)OC(C)(C)C)C(=O)NCc1ccccn1,6.46
9,CC(C)C[C@@H](C=O)NC(=O)[C@H](Cc1c[nH]cn1)NC(=O)[C@H](Cc1cccc2ccccc12)NC(=O)OCc1ccccc1 (Cbz-[1Nal]-His-Leu-aldehyde),7.10

# Target: T2, Renin (Homo sapiens) (UniProt P00797)
# T2 sequence (whole entry): T1 sequence (P00797 whole entry)
# Experiment: Tested for the inhibition of human plasma renin at 10e-4 M concentration
row,SMILES,inhibition [%]
1,CC(C)C[C@@H](CO)NC(=O)[C@H](Cc1c[nH]cn1)NC(=O)[C@H](Cc1ccccc1)NC(=O)OCc1ccccc1 (HELM PEPTIDE1{[O=C(OCc1ccccc1)[*:2]].F.H.[CC(C)C[C@@H](CO)N[*:1]]}$$$$V2.0),22
